Measurements reported in ChEMBL document CHEMBL4028903 (J Med Chem, 2017).
Values after ≈ are worked out from the molar mass of the structure shown. Active and inactive are the calls of the source. No cut-off for these calls is given here.

What was measured:
[1] = test system: Rattus norvegicus; experiment: Dose normalized AUC (0 to 24 hrs) in Sprague-Dawley rat at 0.03 mg/kg, po qd administered via gavage measured on day 1 by LC-MS/MS analysis; format: ADME, organism-based; conditions: in vivo
[2] = Cmax in Sprague-Dawley rat at 0.1 mg/kg, po qd administered via gavage measured on day 11 by LC-MS/MS analysis; format: ADME, organism-based; set-up: dose 0.1 mg/kg, route oral; conditions: in vivo
[3] = Drug uptake in Sprague-Dawley rat plasma at 0.03 mg/kg, po qd administered via gavage measured 7 hrs post last dose on day 14 by LC-MS/MS analysis; format: ADME, organism-based
[4] = test system: Rattus norvegicus; experiment: Drug metabolism in rat assessed as taurine conjugated metabolite formation at 3 mg/kg, iv or 1 mg/kg, po administered via gavage by LC-MS/MS analysis; format: ADME, organism-based; conditions: in vivo
[5] = AUC (0 to 24 hrs) in Sprague-Dawley rat at 0.01 mg/kg, po qd administered via gavage measured on day 1 by LC-MS/MS analysis; format: ADME, organism-based; set-up: dose 0.01 mg/kg, time < 24 hr, route oral; conditions: in vivo
[6] = AUC (0 to 24 hrs) in Sprague-Dawley rat at 0.003 mg/kg, po qd administered via gavage measured on day 11 by LC-MS/MS analysis; format: ADME, organism-based; set-up: time < 24 hr, dose 0.003 mg/kg, route oral; conditions: in vivo
[7] = AUC (0 to 24 hrs) in Sprague-Dawley rat at 0.01 mg/kg, po qd administered via gavage measured on day 11 by LC-MS/MS analysis; format: ADME, organism-based; set-up: dose 0.01 mg/kg, time < 24 hr, route oral; conditions: in vivo
[8] = Cmax in Sprague-Dawley rat at 1 mg/kg, po qd administered via gavage measured on day 11 by LC-MS/MS analysis; format: ADME, organism-based; set-up: dose 1 mg/kg, route oral; conditions: in vivo
[9] = Volume of distribution at steady state in rat at 3 mg/kg, iv or 1 mg/kg, po administered via gavage by LC-MS/MS analysis; format: ADME, organism-based; conditions: in vivo, read-out: Vdss
Summary of the method: (§1)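 IV dosing used a solution in 75% PEG300:25% D5W for mouse and rat, and a solution in 20% PEG300, 5% solutol, 75% carbonate buffer pH 8 for dog. PO dosing used a suspension in 0.5% methylcellulose, 0.5% Tween80, 99% water for all three species.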

[10] = test system: Rattus norvegicus; experiment: In vivo agonist activity at FXR in Sprague-Dawley rat assessed as downregulation of CYP8B1 mRNA level in liver at >0.03 mg/kg, po qd for 14 days measured 7 hrs post last dose on day 14 by qPCR analysis; format: functional, organism-based
[11] = Cmax in Sprague-Dawley rat at 0.003 mg/kg, po qd administered via gavage measured on day 1 by LC-MS/MS analysis; format: ADME, organism-based; set-up: dose 0.003 mg/kg, route oral; conditions: in vivo
[12] = Terminal half life in rat at 3 mg/kg, iv by LC-MS/MS analysis; format: ADME, organism-based; conditions: in vivo, read-out: beta t1/2 (converted)
Summary of the method: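 Rats were dosed IV as a solution in 75% PEG300:25% D5W, or orally as a suspension in 0.5% methylcellulose, 0.5% Tween80 and 99% water.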

[13] = Solubility of the compound in fasted state simulated intestinal fluid at pH 6.8; format: physicochemical
[14] = test system: Canis familiaris; experiment: Drug metabolism in dog assessed as glycine conjugated metabolite formation at 0.5 mg/kg, iv or 2 mg/kg, po administered via gavage by LC-MS/MS analysis; format: ADME, organism-based, Canis lupus familiaris; conditions: in vivo
Summary of the method: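 Plasma samples were taken from the dog PK studies. The IV solution was 20% PEG300, 5% solutol and 75% carbonate buffer pH = 8. The PO suspension was 0.5% methylcellulose, 0.5% Tween80 and 99% water. Samples were screened for taurine- and glycine-conjugated metabolites and for the acylglucuronide.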

[15] = AUC (0 to 24 hrs) in Sprague-Dawley rat at 1 mg/kg, po qd administered via gavage measured on day 11 by LC-MS/MS analysis; format: ADME, organism-based; set-up: time < 24 hr, dose 1 mg/kg, route oral; conditions: in vivo
[16] = AUC (0 to 24 hrs) in Sprague-Dawley rat at 0.003 mg/kg, po qd administered via gavage measured on day 1 by LC-MS/MS analysis; format: ADME, organism-based; set-up: time < 24 hr, dose 0.003 mg/kg, route oral; conditions: in vivo
[17] = Half life in rat at 3 mg/kg, iv by LC-MS/MS analysis; format: ADME, organism-based; conditions: in vivo
Summary of the method: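 Single IV dose given as a solution. Mouse and rat received it in 75% PEG300:25% D5W. Dog received it in 20% PEG300, 5% solutol and 75% carbonate buffer pH = 8. Plasma was sampled for PK parameters.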

[18] = test system: Rattus norvegicus; experiment: In vivo agonist activity at FXR in Sprague-Dawley rat assessed as induction of SHP mRNA level in liver at 0.01 mg/kg, po qd for 14 days measured 7 hrs post last dose on day 14 by qPCR analysis; format: functional, organism-based
[19] = test system: Rattus norvegicus; experiment: Drug metabolism in rat assessed as glycine conjugated metabolite formation at 3 mg/kg, iv or 1 mg/kg, po administered via gavage by LC-MS/MS analysis; format: ADME, organism-based; conditions: in vivo
[20] = test system: Rattus norvegicus; experiment: In vivo agonist activity at FXR in po dosed Sprague-Dawley rat assessed as induction of BSEP mRNA level in liver administered once daily for 14 days measured 7 hrs post last dose on day 14 by qPCR analysis; format: functional
[21] = AUC (0 to 24 hrs) in Sprague-Dawley rat at 0.3 mg/kg, po qd administered via gavage measured on day 1 by LC-MS/MS analysis; format: ADME, organism-based; set-up: dose 0.3 mg/kg, time < 24 hr, route oral; conditions: in vivo
[22] = test system: Rattus norvegicus; experiment: In vivo agonist activity at FXR in Sprague-Dawley rat assessed as induction of SHP mRNA level in ileum at 0.01 mg/kg, po qd for 14 days measured 7 hrs post last dose on day 14 by qPCR analysis; format: functional, organism-based
[23] = Cmax in Sprague-Dawley rat at 0.03 mg/kg, po qd administered via gavage measured on day 11 by LC-MS/MS analysis; format: ADME, organism-based; set-up: dose 0.03 mg/kg, route oral; conditions: in vivo
[24] = Drug uptake in Sprague-Dawley rat liver at 0.1 mg/kg, po qd administered via gavage measured 7 hrs post last dose on day 14 by LC-MS/MS analysis; format: ADME, organism-based; conditions: read-out: Drug uptake
Summary of the method: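 Drug concentration in liver was quantified from tissue homogenates, so these are total levels. Unbound liver concentration was not determined.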

[25] = test system: Rattus norvegicus; experiment: Dose normalized AUC (0 to 24 hrs) in Sprague-Dawley rat at 3 mg/kg, po qd administered via gavage measured on day 11 by LC-MS/MS analysis; format: ADME, organism-based; conditions: in vivo
[26] = Oral bioavailability in rat at 1 mg/kg administered via gavage by LC-MS/MS analysis; format: ADME, organism-based; conditions: in vivo; summary of the method: as §1
[27] = Drug uptake in Sprague-Dawley rat plasma at 3 mg/kg, po qd administered via gavage measured 1 hr post last dose on day 14 by LC-MS/MS analysis; format: ADME, organism-based
[28] = AUC (0 to 24 hrs) in Sprague-Dawley rat at 0.03 mg/kg, po qd administered via gavage measured on day 11 by LC-MS/MS analysis; format: ADME, organism-based; set-up: time < 24 hr, dose 0.03 mg/kg, route oral; conditions: in vivo
[29] = test system: Rattus norvegicus; experiment: Dose normalized AUC (0 to 24 hrs) in Sprague-Dawley rat at 0.01 mg/kg, po qd administered via gavage measured on day 11 by LC-MS/MS analysis; format: ADME, organism-based; conditions: in vivo
[30] = AUC in rat at 1 mg/kg, po administered via gavage by LC-MS/MS analysis; format: ADME, organism-based; conditions: in vivo
Summary of the method: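 Single oral dose given as a suspension in 0.5% methylcellulose, 0.5% Tween80 and 99% water. Doses were 10 mg/kg in mouse, 1 mg/kg in rat and 2 mg/kg in dog.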

[31] = Volume of distribution at steady state in mouse at 5 mg/kg, iv or 10 mg/kg, po administered via gavage by LC-MS/MS analysis; format: ADME, organism-based; conditions: in vivo, read-out: Vdss; summary of the method: as §1

Structure (SMILES): O=C(O)c1cc(F)c2nc(N3C4CCC3CC(OCc3c(-c5ccccc5OC(F)(F)F)noc3C3CC3)C4)sc2c1 (stereo unspecified)
- AUC/dose [1]: 503 nM·h
- Cmax [2]: 7.1 nM
- concentration at 7 h [3]: 1.16 nM
- Drug metabolism [4]: Metabolite_Notdetected
- AUC(0-t) at 24 h [5]: 0.004 µM·h
- AUC at 24 h [6]: 0.002 µM·h
- AUC at 24 h [7]: 0.005 µM·h
- Cmax [8]: 43.1 nM
- Vd [9]: 0.72 L/kg
- Activity [10]: Active
- Cmax [11]: 0.15 nM
- half-life [12]: 3.7 h
- solubility [13]: 600 µM (≈ 362 µg/mL)
- Drug metabolism [14]: Metabolite_Notdetected
- AUC at 24 h [15]: 0.562 µM·h
- AUC(0-t) at 24 h [16]: 0.002 µM·h
- half-life [17]: 3.7 h
- Activity [18]: Active
- Drug metabolism [19]: Metabolite_Notdetected
- ED50 [20]: 0.02 mg/kg
- AUC(0-t) at 24 h [21]: 0.117 µM·h
- Activity [22]: Active
- Cmax [23]: 1.9 nM
- concentration at 7 h [24]: 45 nM
- AUC/dose [25]: 563 nM·h
- bioavailability [26]: 10%
- concentration at 1 h [27]: 62.6 nM
- AUC at 24 h [28]: 0.02 µM·h
- AUC/dose [29]: 496 nM·h
- AUC [30]: 0.307 µM·h
- Vd [31]: 0.7 L/kg
